Assay results reported in ChEMBL document CHEMBL2093137, “WHO-TDR NTD Screening”.
Values after ≈ are worked out from the molar mass of the structure shown.

Experiments:
[1] = WHO-TDR: Cytotoxicity; format: toxicity, cell-based; conditions: human, MRC5 cells
[2] = tested on: Trypanosoma cruzi; experiment: WHO-TDR: Chagas disease; format: functional, organism-based, Homo sapiens; conditions: MRC5
Outline: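 Whole-organism screen of a 10,000-compound diverse library from Life Chemicals, filtered for drug-likeness and reactive groups, against intracellular amastigotes of Trypanosoma cruzi Tulahuen CL2 beta-galactosidase strain grown in MRC-5SV2 human lung fibroblast host cells. The assay followed previously published standard procedures, with a reference drug as positive control. Antiparasitic potency is reported as IC50.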

[3] = tested on: Onchocerca ochengi; experiment: WHO-TDR: Onchocerciasis; format: functional; set-up: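 at 12.5 µM on microfilariae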
Outline: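 Microfilariae of Onchocerca ochengi or Onchocerca lienalis, animal pathogens standing in for the human parasite, were exposed to compounds in a whole-organism screen. The compounds came from a 10,000-compound diverse Life Chemicals library filtered for drug-likeness and reactive groups. Results are expressed as percent inhibition and IC50.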

[4] = tested on: Trypanosoma brucei brucei; experiment: WHO-TDR: Human African Trypanosomiasis (HAT); format: functional, organism-based; conditions: Squib-427
Outline: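 In this whole-organism screen, the target was the bloodstream form of Trypanosoma brucei, strain Squib 427. A diverse set of 10,000 compounds from Life Chemicals, previously filtered for drug-likeness and reactive groups, was assayed by standard published procedures using reference drugs as positive controls. Each value is an IC50 for antiparasitic potency.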

[5] = tested on: Schistosoma mansoni; experiment: WHO-TDR: Schistosomiasis; format: functional; set-up: concentration or dose not given beside the values
Outline: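 In this whole-organism assay, larval and/or adult worms of Schistosoma mansoni (Puerto Rican strain) were exposed to compounds from a diverse Life Chemicals library of 10,000 members. A reference drug served as positive control. Activity is stated as percent inhibition and IC50.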

[6] = tested on: Plasmodium falciparum K1; experiment: WHO-TDR: Malaria; format: functional, organism-based, Homo sapiens; conditions: Erythrocyte
Outline: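 Previously published standard procedures, including a reference drug as positive control, were used to screen whole Plasmodium falciparum K1 parasites inside human red blood cells. IC50 is the measure of antiplasmodial potency. The compounds were a 10,000-member diverse Life Chemicals library.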

[7] = tested on: Leishmania infantum; experiment: WHO-TDR: Leishmaniasis; format: functional, organism-based, Mus musculus; conditions: Macrophage
Outline: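 Intracellular amastigotes of Leishmania infantum MHOM/MA(BE)/67, hosted in murine peritoneal macrophages, were exposed to compounds from a 10,000-member diverse library supplied by Life Chemicals. The library had been filtered for drug-likeness and reactive groups. The reported IC50 expresses antiparasitic potency.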

[8] = tested on: Brugia malayi; experiment: WHO-TDR: Lymphatic Filariasis; format: functional; set-up: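 tested at 10 µM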
Outline: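 In a whole-organism assay, Brugia malayi microfilariae were screened against a diverse Life Chemicals library that had been filtered for drug-likeness and reactive groups. That library comprised 10,000 compounds. Activity is expressed as percent inhibition and as IC50.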

| Structure (SMILES) | IC50 [4] [µg/mL] | IC50 [6] [µg/mL] | IC50 [7] [µg/mL] | IC50 [1] [µg/mL] | IC50 [2] [µg/mL] | % Inhibition [3] [%] | % Inhibition [5] [%] | % Inhibition [8] [%] |
| --- | --- | --- | --- | --- | --- | --- | --- | --- |
| CCOc1ccc2nc(NC(=O)CS(=O)(=O)c3ccc(Cl)cc3)sc2c1 | > 12.3 | > 12.3 | > 12.3 | > 12.3 | > 12.3 | 100 | 0 | – |
| Cc1cc2cc(CCNC(=O)C3c4ccccc4Oc4ccccc43)c(O)nc2cc1C | > 12.7 | > 12.7 | 0.412 (≈ 0.971 µM) | > 12.7 | > 12.7 | – | 0 | 0 |
| O=C(Nc1nnc(-c2ccco2)o1)c1cc(-c2ccccc2)nc2ccccc12 | 3.23 (≈ 8.45 µM) | 9.02 (≈ 23.6 µM) | 3.71 (≈ 9.71 µM) | 2.04 (≈ 5.33 µM) | 0.305 (≈ 0.798 µM) | – | 0 | 0 |
| CCOc1ccc2nc(N(Cc3cccnc3)C(=O)c3ccc(Cl)s3)sc2c1 | > 12.9 | 4.14 (≈ 9.62 µM) | > 12.9 | > 12.9 | 0.397 (≈ 0.922 µM) | 0 | 0 | – |
| O=C(Nc1nnc(-c2ccc3c(c2)OCCO3)o1)c1cc(-c2ccccc2)nc2ccccc12 | 4.27 (≈ 9.49 µM) | > 13.5 | 4.37 (≈ 9.71 µM) | 4.33 (≈ 9.6 µM) | 0.434 (≈ 0.963 µM) | – | 0 | 70 |
| CCCCCOc1cccc(C(=O)Nc2nnc(-c3ccco3)o2)c1 | 3.29 (≈ 9.63 µM) | > 10.2 | 3.28 (≈ 9.6 µM) | 5.71 (≈ 16.7 µM) | 0.368 (≈ 1.08 µM) | – | 0 | 25 |
| O=C(Nc1nnc(-c2cccnc2)o1)c1cccc(Br)c1 | > 11 | > 10.4 | 3.35 (≈ 9.71 µM) | 8.09 (≈ 23.4 µM) | 0.705 (≈ 2.04 µM) | – | 0 | 25 |
| CCOC(=O)Cn1/c(=N/C(=O)CSC(C)=O)sc2ccccc21 | 0.342 (≈ 0.97 µM) | > 10.6 | > 10.6 | > 10.6 | > 10.6 | – | 0 | 0 |
| O=C(Nc1cccc(-c2ccc3nnc(-c4cccs4)n3n2)c1)c1c(F)cccc1F | 0.481 (≈ 1.11 µM) | 5.18 (≈ 11.9 µM) | > 13 | > 13 | > 13 | 50 | 0 | – |
| O=C(Nc1cccc(-c2ccc3nnc(-c4ccncc4)n3n2)c1)c1ccc2ccccc2n1 | > 13.3 | 0.482 (≈ 1.09 µM) | > 13.3 | > 13.3 | 7.48 (≈ 16.9 µM) | 0 | 0 | – |
| Cc1nnc2ccc(-c3ccc(NS(=O)(=O)c4ccc5c(c4)CCCC5)cc3)nn12 | 4.63 (≈ 11 µM) | > 12.6 | 4.07 (≈ 9.71 µM) | > 12.6 | 4.92 (≈ 11.7 µM) | 100 | 0 | – |
| COc1ccc(C)c2sc(N(Cc3cccnc3)C(=O)Cc3ccccc3)nc12 | 3.87 (≈ 9.6 µM) | 3.83 (≈ 9.49 µM) | > 12.1 | > 12.1 | 0.992 (≈ 2.46 µM) | 0 | 0 | – |
| CC(=O)c1ccc(C(=O)N(Cc2cccnc2)c2nc3c(F)cc(F)cc3s2)cc1 | 5.26 (≈ 12.4 µM) | 6.29 (≈ 14.8 µM) | > 12.7 | > 12.7 | 1.31 (≈ 3.09 µM) | 100 | 0 | – |
| C=CCN(CC=C)S(=O)(=O)c1ccc(C(=O)Nc2nnc(-c3ccc(C)cc3C)o2)cc1 | 0.988 (≈ 2.18 µM) | > 13.6 | 5.72 (≈ 12.7 µM) | 4.48 (≈ 9.9 µM) | 0.583 (≈ 1.29 µM) | 0 | 0 | – |
| O=C(CCS(=O)(=O)c1ccc(Cl)cc1)Nc1cccc(-c2nc3ccccc3o2)c1 | > 13.2 | > 13.2 | 4.28 (≈ 9.71 µM) | > 13.2 | > 13.2 | 100 | 0 | – |
| Cc1ccc(SCCC(=O)Nc2cc(Cl)cc(Cl)c2)cc1 | > 10.2 | > 10.2 | > 10.2 | > 10.2 | > 10.2 | 100 | 0 | – |
| CCOC(=O)c1ccc(NC(=O)CCSc2ccc(C)cc2)cc1 | > 10.3 | > 10.3 | > 10.3 | > 10.3 | > 10.3 | 100 | 0 | – |
| COc1ccc(-c2nc(NC(=O)CSc3ccc(Cl)cc3)sc2C)cc1 | 3.93 (≈ 9.71 µM) | 0.41 (≈ 1.01 µM) | > 12.1 | > 12.1 | 1.52 (≈ 3.76 µM) | 100 | 0 | – |
| NS(=O)(=O)c1ccc2nc(NC(=O)CCSc3ccc(Cl)cc3)sc2c1 | 4.31 (≈ 10.1 µM) | > 12.8 | > 12.8 | > 12.8 | > 12.8 | 100 | 0 | – |

Second part, led by results:

| IC50 [4] [µg/mL] | IC50 [6] [µg/mL] | IC50 [7] [µg/mL] | Structure (SMILES) | IC50 [1] [µg/mL] | IC50 [2] [µg/mL] | % Inhibition [3] [%] | % Inhibition [5] [%] | % Inhibition [8] [%] |
| --- | --- | --- | --- | --- | --- | --- | --- | --- |
| 4.02 (≈ 9.49 µM) | > 12.7 | > 12.7 | O=C(COc1ccccc1)NCC(c1ccco1)N1CCN(c2ccc(F)cc2)CC1 (stereo not drawn) | > 12.7 | 4.08 (≈ 9.63 µM) | 100 | 0 | – |
| 2.97 (≈ 8.01 µM) | > 11.1 | > 11.1 | COc1cccc2sc(Nc3nc4ccc(NC(C)=O)cc4s3)nc12 | > 11.1 | 0.388 (≈ 1.05 µM) | – | 0 | 90 |
| 4.11 (≈ 9.71 µM) | > 12.7 | > 12.7 | O=C(NCC(c1ccco1)N1CCN(c2ccc(F)cc2)CC1)OCc1ccccc1 (stereo not drawn) | > 12.7 | 3.86 (≈ 9.13 µM) | 100 | 0 | – |
| > 10.9 | > 10.2 | > 10.2 | O=C(Nc1nnc(C2COc3ccccc3O2)o1)c1ccc(F)cc1 (stereo not drawn) | > 10.2 | 0.289 (≈ 0.847 µM) | – | 0 | 25 |
| 3.38 (≈ 10.1 µM) | > 10 | 3.25 (≈ 9.71 µM) | O=C(Nc1nnc(-c2cccnc2)o1)c1cccc(C(F)(F)F)c1 | 2.99 (≈ 8.96 µM) | 0.317 (≈ 0.948 µM) | – | 0 | 25 |
| > 8.53 | > 8.53 | > 8.53 | CCSc1nnc2ccc(-c3ccc(CC)cc3)nn12 | > 8.53 | > 8.53 | 100 | 0 | – |
| 3.81 (≈ 9.24 µM) | 2.67 (≈ 6.46 µM) | > 12.4 | O=C(Cc1cccs1)Nc1cccc(-c2ccc3nnc(-c4cccnc4)n3n2)c1 | 4.45 (≈ 10.8 µM) | > 12.4 | 100 | 0 | – |
| > 11.5 | 1.82 (≈ 4.75 µM) | > 11.5 | O=C(Nc1cccc(-c2ccc3nnc(-c4cccnc4)n3n2)c1)c1ccco1 | > 11.5 | > 11.5 | 100 | 0 | – |
| > 13.4 | 5.88 (≈ 13.2 µM) | > 13.4 | O=S(=O)(Nc1ccc(-c2ccc3nnc(-c4ccccn4)n3n2)cc1)c1ccccc1F | > 13.4 | > 13.4 | 100 | 0 | – |
| 7.21 (≈ 19.2 µM) | > 11.3 | 4.75 (≈ 12.6 µM) | COc1cccc(C(=O)Nc2ccc(C)cc2C(=O)c2ccccc2)c1OC | > 11.3 | 3.69 (≈ 9.83 µM) | 100 | 0 | – |
| > 9.71 | > 9.71 | > 9.71 | Cc1ccc(S(=O)(=O)CC(=O)Nc2cccc(Cl)c2)cc1 | > 9.71 | > 9.71 | 100 | 0 | – |
| > 12.3 | > 12.3 | > 12.3 | O=C(CS(=O)(=O)c1ccc(Cl)cc1)Nc1nc(-c2ccc(F)cc2)cs1 | > 12.3 | > 12.3 | 100 | 0 | – |
| > 11.2 | > 11.2 | > 11.2 | Cc1ccc(SCC(=O)Nc2ccccc2-c2nc3ccccc3[nH]2)cc1 | > 11.2 | > 11.2 | 100 | 0 | – |
| > 10.7 | > 10.7 | > 10.7 | Cc1ccc(SCCC(=O)Nc2nc(-c3ccccn3)cs2)cc1 | 8.21 (≈ 23.1 µM) | 0.368 (≈ 1.03 µM) | 75 | 25 | – |
| 5.06 (≈ 14.8 µM) | > 10.2 | > 10.2 | CNC(=O)c1ccsc1NC(=O)CSc1ccc(Cl)cc1 | > 10.2 | 4.93 (≈ 14.5 µM) | 100 | 0 | – |
